According to ChEMBL document CHEMBL1128519, “Semisynthetic chemical modification of the antifungal lipopeptide echinocandin B (ECB): structure-activity studies of the lipophilic and geometric parameters of polyarylated acyl analogs of ECB” (J Med Chem, 1995):
≈ marks a conversion by molar mass, not a printed value. Numbered stars: 1 amine (or outer) side, 2 acyl side, 3 side chain; on linkers, the order of the positions; unused ones are H or OH. Bridge positions count the residues as written; N and C are the ends. Square brackets hold non-standard residues; d marks the D form. Peptide text beside a SMILES is read from it. * marks the point of attachment. pTerphenylCO(4''-OnC5H11) = CCCCCOc1ccc(-c2ccc(-c3ccc(C(=O)*)cc3)cc2)cc1; Orn(4R-OH,5R-OH) = O=C([C@H](C[C@@H](O)[C@@H](O)N[*:3])N[*:1])[*:2]; Benzoyl(4-(biphenyl-4-yl)) = O=C(c1ccc(-c2ccc(-c3ccccc3)cc2)cc1)*; hTyr(3S-OH,4S-OH) = N[C@H](C(=O)O)[C@H](O)[C@@H](O)c1ccc(O)cc1; Benzoyl(4-(4-OctO-Ph)) = CCCCCCCCOc1ccc(-c2ccc(C(=O)*)cc2)cc1; Pro(3S-OH,4S-Me) = C[C@H]1CN[C@H](C(=O)O)[C@H]1O; Benzoyl(4-octyloxy) = CCCCCCCCOc1ccc(C(=O)*)cc1; X9 = CCCCCCCCCCOc1ccc2cc(C(=O)*)ccc2c1; Hyp = O=C(O)[C@@H]1C[C@@H](O)CN1

How the values were obtained:
[1] = system: Candida albicans; test: In vivo antifungal activity administered orally against Candida albicans infections in mice.; type: functional; settings: po
How it was run: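 X-irradiated (400 r, 24 h prior) male ICR mice infected iv with 2 × 10^6 C. albicans A26 cells. Oral gavage in cremophor (5%)/linoleic acid (8%)/water vehicle, b.i.d. × 4 starting immediately post-infection. 10 mice per dose level. Study ends at day 7; ED50 = dose giving 50% survival, by Reed-Muench.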

[2] = biological target: Beta-1,3-glucan synthase (Candida albicans) (UniProt O13428); test: In vitro inhibition of glucan synthase obtained from Candida albicans at a concentration of 10 ug/mL.
Chain of Beta-1,3-glucan synthase (Candida albicans) (O13428 as listed by the source): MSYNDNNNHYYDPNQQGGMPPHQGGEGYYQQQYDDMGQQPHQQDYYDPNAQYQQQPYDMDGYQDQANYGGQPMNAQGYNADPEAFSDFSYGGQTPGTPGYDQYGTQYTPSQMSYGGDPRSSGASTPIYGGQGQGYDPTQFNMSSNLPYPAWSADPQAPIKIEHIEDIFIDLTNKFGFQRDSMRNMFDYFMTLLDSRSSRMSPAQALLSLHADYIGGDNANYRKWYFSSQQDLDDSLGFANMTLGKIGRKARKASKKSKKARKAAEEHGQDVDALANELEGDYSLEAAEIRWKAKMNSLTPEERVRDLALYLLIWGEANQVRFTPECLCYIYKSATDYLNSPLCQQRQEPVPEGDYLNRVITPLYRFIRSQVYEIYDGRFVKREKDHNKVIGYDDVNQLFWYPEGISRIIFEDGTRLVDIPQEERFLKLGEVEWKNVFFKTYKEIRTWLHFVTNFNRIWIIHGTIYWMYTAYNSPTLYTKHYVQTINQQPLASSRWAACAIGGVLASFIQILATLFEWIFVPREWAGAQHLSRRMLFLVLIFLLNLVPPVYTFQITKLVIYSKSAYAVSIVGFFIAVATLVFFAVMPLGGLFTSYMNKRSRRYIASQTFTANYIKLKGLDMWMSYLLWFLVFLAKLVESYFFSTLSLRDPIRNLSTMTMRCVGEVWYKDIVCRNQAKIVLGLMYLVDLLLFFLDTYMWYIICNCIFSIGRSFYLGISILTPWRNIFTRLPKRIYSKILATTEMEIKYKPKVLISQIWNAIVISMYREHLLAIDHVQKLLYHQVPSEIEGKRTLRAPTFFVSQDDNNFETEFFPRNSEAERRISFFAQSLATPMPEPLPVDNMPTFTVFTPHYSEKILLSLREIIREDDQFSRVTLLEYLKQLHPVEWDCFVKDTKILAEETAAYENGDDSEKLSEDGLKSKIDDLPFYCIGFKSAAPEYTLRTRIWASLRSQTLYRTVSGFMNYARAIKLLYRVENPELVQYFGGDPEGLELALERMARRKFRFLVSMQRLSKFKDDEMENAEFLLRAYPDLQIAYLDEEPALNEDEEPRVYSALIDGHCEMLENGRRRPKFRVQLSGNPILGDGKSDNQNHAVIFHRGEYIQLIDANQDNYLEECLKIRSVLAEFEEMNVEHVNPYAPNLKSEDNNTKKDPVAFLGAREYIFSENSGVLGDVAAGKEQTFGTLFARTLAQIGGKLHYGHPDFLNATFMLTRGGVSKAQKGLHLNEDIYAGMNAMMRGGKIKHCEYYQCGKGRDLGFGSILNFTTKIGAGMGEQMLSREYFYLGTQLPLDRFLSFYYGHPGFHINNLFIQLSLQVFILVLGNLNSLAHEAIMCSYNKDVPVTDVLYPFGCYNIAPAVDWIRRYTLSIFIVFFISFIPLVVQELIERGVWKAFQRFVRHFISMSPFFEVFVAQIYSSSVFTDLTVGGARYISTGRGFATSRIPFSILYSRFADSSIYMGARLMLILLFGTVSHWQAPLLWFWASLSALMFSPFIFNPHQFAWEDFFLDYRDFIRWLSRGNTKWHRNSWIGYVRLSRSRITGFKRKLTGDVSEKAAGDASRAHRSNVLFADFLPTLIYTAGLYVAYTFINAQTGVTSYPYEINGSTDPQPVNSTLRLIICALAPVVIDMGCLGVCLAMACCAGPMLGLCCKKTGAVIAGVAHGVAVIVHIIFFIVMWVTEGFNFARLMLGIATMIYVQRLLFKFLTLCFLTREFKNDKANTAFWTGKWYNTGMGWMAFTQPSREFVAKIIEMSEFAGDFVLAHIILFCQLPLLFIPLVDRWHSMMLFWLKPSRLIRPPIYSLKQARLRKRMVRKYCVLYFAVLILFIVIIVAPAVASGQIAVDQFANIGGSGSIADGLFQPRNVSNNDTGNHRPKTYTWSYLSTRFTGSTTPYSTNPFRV
How it was run: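 Purified, solubilized β-(1,3)-D-glucan synthase prepared from C. albicans. Percent inhibition measured at 10 µg/mL compound, single determination.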

[3] = system: Candida albicans; test: In vivo antifungal activity administered intraperitoneally against Candida albicans infections in mice.; type: functional; settings: ip
How it was run: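 Male ICR mice (18-20 g), X-irradiated with 400 r 24 h before iv tail-vein infection with 2 × 10^6 C. albicans A26 cells in saline. Compounds suspended in β-cyclodextrin, given parenterally at 0, 4, 24 and 48 h post-infection. 10 mice per dose, top dose 10 mg/kg with 2-fold dilutions down to 0.039 mg/kg. 7-day survival; ED50 by Reed-Muench.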

[4] = system: Candida albicans; test: Antifungal activity against Candida albicans; type: functional
How it was run: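 Broth microdilution, C. albicans A26 (ATCC 62342) grown on Sabouraud dextrose agar at 35 °C; inoculum 1 × 10^5 conidia/mL in antibiotic 3 broth. Compounds dissolved at 1.0 mg/mL in methanol, 2-fold serial dilutions from 80 µg/mL, duplicate. Read after 48 h at 35 °C. MIC = lowest concentration completely inhibiting visible growth.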

| SMILES | ED50 [1] | inhibition [2] | ED50 [3] | MIC [4] |
| --- | --- | --- | --- | --- |
| CCCCCCCCCCOc1ccc2cc(C(=O)N[C@H]3C[C@@H](O)[C@@H](O)NC(=O)[C@@H]4[C@@H](O)[C@@H](C)CN4C(=O)[C@H]([C@@H](C)O)NC(=O)[C@H]([C@H](O)[C@@H](O)c4ccc(O)cc4)NC(=O)[C@@H]4C[C@@H](O)CN4C(=O)[C@H]([C@@H](C)O)NC3=O)ccc2c1 (X9-[Orn(4R-OH,5R-OH)]T[Hyp][hTyr(3S-OH,4S-OH)]T[Pro(3S-OH,4S-Me)]; lactam 1-C) | 46.1 mg/kg | 82.2% | 1.6 mg/kg | 5 ng/mL (≈ 4.51 nM) |
| CCCCCCCCOc1ccc(-c2ccc(C(=O)N[C@H]3C[C@@H](O)[C@@H](O)NC(=O)[C@@H]4[C@@H](O)[C@@H](C)CN4C(=O)[C@H]([C@@H](C)O)NC(=O)[C@H]([C@H](O)[C@@H](O)c4ccc(O)cc4)NC(=O)[C@@H]4C[C@@H](O)CN4C(=O)[C@H]([C@@H](C)O)NC3=O)cc2)cc1 ({Benzoyl(4-(4-OctO-Ph))}-[Orn(4R-OH,5R-OH)]T[Hyp][hTyr(3S-OH,4S-OH)]T[Pro(3S-OH,4S-Me)]; lactam 1-C) | 27.3 mg/kg | 81.5% | 0.5 mg/kg | 2.5 ng/mL (≈ 2.26 nM) |
| C[C@@H](O)[C@@H]1NC(=O)[C@H]([C@H](O)[C@@H](O)c2ccc(O)cc2)NC(=O)[C@@H]2C[C@@H](O)CN2C(=O)[C@H]([C@@H](C)O)NC(=O)[C@@H](NC(=O)c2ccc(-c3ccc(-c4ccccc4)cc3)cc2)C[C@@H](O)[C@@H](O)NC(=O)[C@@H]2[C@@H](O)[C@@H](C)CN2C1=O ({Benzoyl(4-(biphenyl-4-yl))}-[Orn(4R-OH,5R-OH)]T[Hyp][hTyr(3S-OH,4S-OH)]T[Pro(3S-OH,4S-Me)]; lactam 1-C) | > 50 mg/kg | 78.8% | 1.3 mg/kg | 78 ng/mL (≈ 74 nM) |
| CCCCCOc1ccc(-c2ccc(-c3ccc(C(=O)N[C@H]4C[C@@H](O)[C@@H](O)NC(=O)[C@@H]5[C@@H](O)[C@@H](C)CN5C(=O)[C@H]([C@@H](C)O)NC(=O)[C@H]([C@H](O)[C@@H](O)c5ccc(O)cc5)NC(=O)[C@@H]5C[C@@H](O)CN5C(=O)[C@H]([C@@H](C)O)NC4=O)cc3)cc2)cc1 [ANIDULAFUNGIN] ({pTerphenylCO(4''-OnC5H11)}-[Orn(4R-OH,5R-OH)]T[Hyp][hTyr(3S-OH,4S-OH)]T[Pro(3S-OH,4S-Me)]; lactam 1-C) | 7.8 mg/kg | 75% | 0.3 mg/kg | 5 ng/mL (≈ 4.38 nM) |
| CCCCCCCCOc1ccc(C(=O)N[C@H]2C[C@@H](O)[C@@H](O)NC(=O)[C@@H]3[C@@H](O)[C@@H](C)CN3C(=O)[C@H]([C@@H](C)O)NC(=O)[C@H]([C@H](O)[C@@H](O)c3ccc(O)cc3)NC(=O)[C@@H]3C[C@@H](O)CN3C(=O)[C@H]([C@@H](C)O)NC2=O)cc1 [CILOFUNGIN] ({Benzoyl(4-octyloxy)}-[Orn(4R-OH,5R-OH)]T[Hyp][hTyr(3S-OH,4S-OH)]T[Pro(3S-OH,4S-Me)]; lactam 1-C) | > 400 mg/kg | 76% | 7.6 mg/kg | 312 ng/mL (≈ 303 nM) |
